# Reference: ChEMBL document CHEMBL1275452, “Epidemiological cutoffs and cross-resistance to azole drugs in Aspergillus fumigatus” (2008)
# Key:
# Type in all cases: functional
# [1] = test system: Aspergillus fumigatus; assay: Antimicrobial activity against azole-resistant Aspergillus fumigatus harboring Tandem repeat-L98H (TR) mutation in cyp51A gene after 48 hrs by microdilution method
# How it was run: (§1)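 EUCAST broth microdilution in RPMI 1640 supplemented to 2% glucose. Inoculum 2 × 105 to 5 × 10^5 CFU/ml, spores counted in a hematocytometer. MIC read at 48 h as the concentration giving complete inhibition of visual growth. Strains with itraconazole MICs of ≥8 mg/liter were tested at least twice on different days (2 to 11 times). Values are geometric means of MICs. QC strain ATCC 204305 was included.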
# [2] = test system: Aspergillus fumigatus; assay: Antimicrobial activity against azole-resistant Aspergillus fumigatus harboring G54V, G54E, G54R and G54W mutation in cyp51A gene after 48 hrs by microdilution method; how it was run: as §1
# [3] = test system: Aspergillus fumigatus; assay: Antimicrobial activity against azole-resistant Aspergillus fumigatus harboring M220V, M220K, M220T and M220I mutation in cyp51A gene after 48 hrs by microdilution method; how it was run: as §1
# [4] = test system: Aspergillus fumigatus; assay: Antimicrobial activity against azole-susceptible Aspergillus fumigatus after 48 hrs by microdilution method
# How it was run: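 EUCAST broth microdilution on clinical isolates, RPMI 1640 with glucose to 2%. Inoculum 2 × 105 to 5 × 10^5 CFU/ml, counted as spores in a hematocytometer. MIC read at 48 h as the lowest concentration giving complete inhibition of visual growth. Strains with itraconazole MIC ≤1 mg/liter tested once, some at least twice. Values summarised as geometric means; QC strain ATCC 204305 run alongside.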
smiles,measurement,setting,value
CCC(C)n1ncn(-c2ccc(N3CCN(c4ccc(OCC5COC(Cn6cncn6)(c6ccc(Cl)cc6Cl)O5)cc4)CC3)cc2)c1=O (stereo not given) [ITRACONAZOLE],MIC,[1],16 µg/mL
same,MIC,[2],16 µg/mL
same,MIC,[3],16 µg/mL
same,MIC,[4],0.32 µg/mL
same,MIC90,[4],0.5 µg/mL
C[C@@H](c1ncncc1F)[C@](O)(Cn1cncn1)c1ccc(F)cc1F [VORICONAZOLE],MIC,[1],3.7 µg/mL
same,MIC,[2],0.42 µg/mL
same,MIC,[3],1 µg/mL
same,MIC,[4],0.53 µg/mL
same,MIC90,[4],1 µg/mL
C[C@@H](c1nc(-c2ccc(C#N)cc2)cs1)[C@](O)(Cn1cncn1)c1ccc(F)cc1F [RAVUCONAZOLE],MIC,[1],6.8 µg/mL
same,MIC,[2],0.32 µg/mL
same,MIC,[3],1.85 µg/mL
same,MIC,[4],0.6 µg/mL
same,MIC90,[4],1 µg/mL
CC[C@@H]([C@H](C)O)n1ncn(-c2ccc(N3CCN(c4ccc(OC[C@@H]5CO[C@@](Cn6cncn6)(c6ccc(F)cc6F)C5)cc4)CC3)cc2)c1=O [POSACONAZOLE],MIC,[1],0.68 µg/mL
same,MIC,[2],1.6 µg/mL
same,MIC,[3],0.65 µg/mL
same,MIC,[4],0.08 µg/mL
same,MIC90,[4],0.125 µg/mL
